Measurements as given in paper PMC7401491 (Investigative Ophthalmology & Visual Science, 2020).
Where two headings read alike, the source gives them in different places. Ends that are not written are not given here.

T1: CAP37-derived peptide 20-44 (human)
T1 sequence (P20160 46-70, looked up): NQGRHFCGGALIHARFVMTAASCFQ

T2: CAP37-derived peptide 120-146 WH (human)
T2 sequence (P20160 146-172 with Q131W R132H, looked up): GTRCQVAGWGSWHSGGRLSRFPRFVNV

B1: recombinant human S100 calcium-binding protein A9 (S100A9), C-terminus 8-His tag (natural protein, UniProt P06702 1-114, looked up)
chain: MTCKMSQLERNIETIINTFHQYSVKLGHPDTLNQGEFKELVRKDLQNFLKKENKNEKVIEHIMEDLDTNADKQLSFEEFIMLMARLTWASHEKMHEGDEGPGHHHKPGLGEGTP
B2: cationic antimicrobial protein of 37 kDa (CAP37) (natural protein, human, UniProt P20160 27-248, looked up)
chain: IVGGRKARPRQFPFLASIQNQGRHFCGGALIHARFVMTAASCFQSQNPGVSTVVLGAYDLRRRERQSRQTFSISSMSENGYDPQQNLNDLMLLQLDREANLTSSVTILPLPLQNATVEAGTRCQVAGWGSQRSGGRLSRFPRFVNVTVTPEDQCRPNNVCTGVLTRRGGICNGDGGTPLVCEGLAHGVASFSLGPCGRGPDFFTRVALFRDWIDGVLNNPGP
B3: recombinant human S100 calcium binding protein S100A8 (untagged) (natural protein, UniProt P05109 1-93, looked up)
chain: MLTELEKALNSIIDVYHKYSLIKGNFHAVYRDDLKKLLETECPQYIRKKGADVWFKELDINTDGAVNFQEFLILVIKMGVAAHKKSHEESHKE

How the values were obtained:
TLR4/MD-2 complex = TLR4/MD-2 complex (Homo sapiens, UniProt O00206+Q9Y6Y9); experiment: ELISA binding of His-tagged TLR4/MD-2 complex to coated proteins/peptides; conditions: for Binding of TLR4/MD-2 to coated protein/peptide (in words): ELISA, TLR4/MD-2 at 10 nM, compared with BSA
TLR4/MD-2 complex, sequence (O00206 24-631 limits assumed): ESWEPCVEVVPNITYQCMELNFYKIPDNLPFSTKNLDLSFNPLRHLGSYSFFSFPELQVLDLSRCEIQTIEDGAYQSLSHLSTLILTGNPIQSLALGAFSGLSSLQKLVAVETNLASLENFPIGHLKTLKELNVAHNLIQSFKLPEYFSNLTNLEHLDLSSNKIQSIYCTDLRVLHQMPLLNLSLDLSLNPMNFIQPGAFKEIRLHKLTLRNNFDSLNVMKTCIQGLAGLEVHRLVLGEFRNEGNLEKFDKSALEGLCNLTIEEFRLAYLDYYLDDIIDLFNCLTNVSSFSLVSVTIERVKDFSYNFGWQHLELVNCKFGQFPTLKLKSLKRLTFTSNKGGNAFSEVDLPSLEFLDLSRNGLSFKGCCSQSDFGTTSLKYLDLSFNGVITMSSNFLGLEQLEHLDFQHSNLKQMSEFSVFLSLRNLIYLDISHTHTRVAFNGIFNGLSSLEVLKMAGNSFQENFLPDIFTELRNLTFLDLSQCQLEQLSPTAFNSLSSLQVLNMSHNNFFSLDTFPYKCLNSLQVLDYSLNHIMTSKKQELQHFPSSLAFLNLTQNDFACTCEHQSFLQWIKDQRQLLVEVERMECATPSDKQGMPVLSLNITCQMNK
TLR4/MD-2 complex, sequence (Q9Y6Y9 17-160 partner limits assumed): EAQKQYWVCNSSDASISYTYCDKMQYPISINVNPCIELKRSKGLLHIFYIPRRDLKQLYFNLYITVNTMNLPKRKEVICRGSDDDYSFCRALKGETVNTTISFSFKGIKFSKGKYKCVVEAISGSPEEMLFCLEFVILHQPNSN
In short: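 ELISA against coated protein or peptide at 5 µg/ml (PBS pH 7.4; 2 h RT, then 4°C overnight), blocked with 3% BSA/PBST. Recombinant human TLR4/MD-2 complex, both chains His-tagged, 0–100 nM in PBST/0.1% BSA, 70 min at 37°C. Probed with anti-His mAb 1.0 µg/ml, then peroxidase secondary; OD 492 nm. 0-nM values subtracted; Kd derived; compared with BSA. Mean ± SEM, three independent experiments.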

[1] = biological target: CAP37-derived peptide 20-44 5RMP (human); experiment: ELISA
[2] = biological target: T1, CAP37-derived peptide 20-44 (human); experiment: ELISA
[3] = biological target: CAP37-derived peptide 120-146 WH 5RMP (human); experiment: ELISA
[4] = biological target: T2, CAP37-derived peptide 120-146 WH (human); experiment: ELISA
[5] = biological target: B3; experiment: ELISA
[6] = biological target: B2; experiment: ELISA
[7] = biological target: CAP37-derived peptide 20-44 5RMP (human); experiment: ELISA; remark: listed apart in the source
[8] = biological target: T1, CAP37-derived peptide 20-44 (human); experiment: ELISA; remark: listed apart in the source
[9] = biological target: CAP37-derived peptide 120-146 WH 5RMP (human); experiment: ELISA; remark: listed apart in the source
[10] = biological target: T2, CAP37-derived peptide 120-146 WH (human); experiment: ELISA; remark: listed apart in the source
[11] = tested on: TLR4 activation by S100A9; experiment: HEK-Blue hTLR4 assay, effect on activation of TLR4 by 10-nM S100A9; type: cell-based, human
TLR4 = TLR4 (Homo sapiens, UniProt O00206); experiment: HEK-Blue hTLR4 stimulation assay; type: cell-based; conditions: HEK-hTLR4 cells
TLR4, sequence (O00206 24-839): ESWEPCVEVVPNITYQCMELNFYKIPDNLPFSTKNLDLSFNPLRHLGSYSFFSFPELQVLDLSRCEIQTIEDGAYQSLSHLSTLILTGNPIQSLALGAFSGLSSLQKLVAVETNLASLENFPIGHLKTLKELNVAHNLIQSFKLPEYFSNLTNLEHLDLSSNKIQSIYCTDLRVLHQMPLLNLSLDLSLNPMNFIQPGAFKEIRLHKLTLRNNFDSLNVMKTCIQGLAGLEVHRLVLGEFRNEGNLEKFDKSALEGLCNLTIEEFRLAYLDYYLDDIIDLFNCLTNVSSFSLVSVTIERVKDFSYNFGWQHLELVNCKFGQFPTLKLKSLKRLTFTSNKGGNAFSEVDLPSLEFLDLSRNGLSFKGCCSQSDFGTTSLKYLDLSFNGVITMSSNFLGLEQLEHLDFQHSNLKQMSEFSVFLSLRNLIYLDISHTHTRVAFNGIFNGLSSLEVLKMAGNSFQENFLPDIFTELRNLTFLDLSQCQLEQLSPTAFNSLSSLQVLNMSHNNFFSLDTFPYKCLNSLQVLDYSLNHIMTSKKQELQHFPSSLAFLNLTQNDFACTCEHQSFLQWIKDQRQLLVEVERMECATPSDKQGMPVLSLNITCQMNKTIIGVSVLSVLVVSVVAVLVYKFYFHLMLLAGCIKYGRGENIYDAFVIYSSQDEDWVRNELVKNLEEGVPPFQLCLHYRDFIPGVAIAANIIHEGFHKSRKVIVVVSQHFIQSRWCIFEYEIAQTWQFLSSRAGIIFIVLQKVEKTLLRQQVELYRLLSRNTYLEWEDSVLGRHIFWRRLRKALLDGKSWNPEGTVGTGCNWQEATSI
TLR4, sequence (Q9Y6Y9 17-160 partner limits assumed): as the sequence (Q9Y6Y9 17-160 partner limits assumed) above
In short: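 HEK-Blue hTLR4 cells (human TLR4, MD-2, CD14, NF-κB/AP-1-driven SEAP), passages 3–15, detached with warm PBS and suspended serum-free at 1.4 × 10^5 cells/ml. Test compound in nuclease-free water at final 10 nM–100 µM; 24 h, 37°C, 5% CO2. SEAP read with Quanti-Blue, 3 h, OD 630 nm, normalised to BCA protein. Untreated background subtracted; expressed as % of 50-nM S100A9. Three experiments in triplicate.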

S100A8 = experiment: ELISA binding of CAP37 to S100A8; set-up: species or system human; conditions: data not shown
[12] = biological target: T3, recombinant human TLR4/myeloid differentiation factor 2 (MD-2) complex (human, UniProt O00206 24-631; Q9Y6Y9 19-160); experiment: ELISA
T3 sequence (O00206 24-631, chain 1 of 2): as the sequence (O00206 24-631 limits assumed) above
T3 sequence (Q9Y6Y9 19-160, chain 2 of 2): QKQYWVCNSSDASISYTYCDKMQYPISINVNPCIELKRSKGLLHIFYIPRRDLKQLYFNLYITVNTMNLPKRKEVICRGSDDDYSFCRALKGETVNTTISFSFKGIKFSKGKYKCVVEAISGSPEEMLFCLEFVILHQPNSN

[13] = biological target: T3, recombinant human TLR4/myeloid …; experiment: ELISA; remark: listed apart in the source

NE: neutrophil elastase purified from human neutrophils
Binding of TLR4/MD-2 to coated protein/peptide (in words) (TLR4/MD-2 complex): did not significantly interact

LDREANLTSSVTILPLPLQNATVEAGTR [95-122]
Binding of TLR4/MD-2 to coated protein/peptide (in words) (TLR4/MD-2 complex): only minimal interaction

recombinant human TLR4/myeloid differentiation factor 2 (MD-2) complex (from UniProt O00206 24-631; Q9Y6Y9 19-160)
Kd [1]: 270 nM
Kd [2]: 90.6 nM
Kd [3]: 18.9 nM
Kd [4]: 229 nM

CG: cathepsin G purified from human neutrophils
Binding of TLR4/MD-2 to coated protein/peptide (in words) (TLR4/MD-2 complex): did not significantly interact

B1
binding at 10 nM S100A9 relative to its binding to CAP37 [5]: 2 fold
Kd [6]: 9.2 nM
Kd [7]: 23.5 nM
Kd [8]: 43.8 nM
Kd [9]: 22.3 nM
Kd [10]: 37.3 nM

B2
Binding of TLR4/MD-2 to coated protein/peptide (in words) (TLR4/MD-2 complex): low, but specific, interaction
Fold lower affinity for TLR4 than for S100A9 (TLR4/MD-2 complex; Kd 98 nM versus Kd 9.2 nM): ~10 fold
Decrease of TLR4 activation by S100A9 ([11]; CAP37 0.01 nM preincubated 1 hour with 10-nM S100A9, from 50% to 30%): ~20%
Decrease of TLR4 activation by S100A9 ([11]; CAP37 10 nM preincubated 1 hour with 10-nM S100A9): 10%
Decrease of TLR4 activation by S100A9 ([11]; CAP37 1 µM preincubated 1 hour with 10-nM S100A9): no decrease
Fold higher concentration at which TLR4 activation begins, versus S100A9 (TLR4): approximately 100 fold
Concentration at which activation of TLR4 begins (TLR4; 24 h, SEAP): 100 nM
Interaction between CAP37 and S100A8 (in words) (S100A8): specific, but low, interaction
Kd [12]: 98 nM

B3
binding result [13]: binds
